Data on 36 molecules can be found in ChEMBL document CHEMBL1138793, “A three-dimensional in silico pharmacophore model for inhibition of Plasmodium falciparum cyclin-dependent kinases and discovery of different classes of novel Pfmrk specific inhibitors” (J Med Chem, 2004).

One may read the IC50 as the concentration needed to halve the response being measured. Low values mean inhibition by little substance, high ones a need for much substance.

Several values for one entry are separate records, joined by “and”; a condition that tells them apart may be missing. Identical values can stand only once.

This assay addresses T1, Protein kinase Pfmrk (Plasmodium falciparum, UniProt P90584).
T1 sequence (P90584 whole entry): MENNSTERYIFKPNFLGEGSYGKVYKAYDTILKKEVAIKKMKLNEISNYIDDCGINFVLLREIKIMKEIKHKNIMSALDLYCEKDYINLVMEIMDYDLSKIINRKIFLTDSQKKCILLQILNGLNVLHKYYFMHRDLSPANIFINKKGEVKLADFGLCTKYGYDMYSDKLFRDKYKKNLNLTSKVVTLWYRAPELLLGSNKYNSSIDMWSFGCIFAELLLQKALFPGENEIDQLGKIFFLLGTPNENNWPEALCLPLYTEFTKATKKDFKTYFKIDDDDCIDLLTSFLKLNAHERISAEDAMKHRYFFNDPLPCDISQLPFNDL
Description: Inhibition of Plasmodium falciparum cyclin-dependent kinase. The method, boiled down:
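Recombinant 6xHIS-tagged Plasmodial CDK (3.0 μg) expressed in E. coli, assayed with 2.0 μg GST-tagged cyclin Pfcyc-1 and 5.0 μg RNA polymerase II CTD substrate in 40 mM Hepes pH 7.5, 30 mM MnCl₂, 2.0 mM DTT. Enzyme and compound preincubated 5 min at 30 °C. Reaction started with [γ-32P]ATP plus 12.5 μM ATP, run 35 min at 30 °C. Filter plate washed with phosphoric acid, counted by scintillation. Triplicates; IC50 from concentration range.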
`O=c1c(O)c(-c2cc(O)c(O)c(O)c2)oc2cc(O)cc(O)c12` [MYRICETIN] came in with an IC50 of 157 µM.

Molecule `CCOC(=O)/C(=C\c1ccccn1)C(=O)c1ccc([N+](=O)[O-])cc1` had an IC50 of 61 µM. In the case of `Cn1cnc2c(NCc3ccccc3)nc(NCCO)nc21` [OLOMOUCINE] it was 1100 µM. On to `NNC(Cc1c[nH]c2ccccc12)C(=O)O` (stereo unspecified), for which the IC50 came to 182 µM. The molecule `O=C1NC(=O)/C(=C2/C(=O)Nc3ccc(F)cc32)S1` displayed a half-maximal inhibitory concentration (IC50) of 30 µM. In the case of `O=C(Cl)c1c2c(nc3c(Cl)cc(Cl)cc13)-c1ccc(Cl)cc1CC2` it was 25 µM.

The molecule `O=c1c(-c2ccc(O)cc2)coc2cc(O)cc(O)c12` [GENISTEIN] came in with an IC50 of 93 µM. For `O=C(/C=C/c1ccccn1)c1ccc([N+](=O)[O-])cc1`, the IC50 worked out at 18 µM. In the case of `O=C1c2cc(F)ccc2-n2c1nc1ncccc1c2=O` it was 4.7 µM. The result for `N#C/C(=C1\OC(=O)N(c2ccc(Cl)cc2)C1=O)c1ccc(Cl)cc1` reads 14 µM. In the case of `O=C1Nc2ccccc2/C1=C/C(=O)c1ccccc1` it was 4 µM. Regarding `O=c1cc(-c2ccc(O)cc2)oc2cc(O)cc(O)c12` [APIGENIN], the IC50 worked out at 7 µM.

Take `O=C1c2cc([N+](=O)[O-])ccc2-n2c1nc1ncccc1c2=O`: the IC50 was 0.13 µM.

With `COc1ccc(-c2nnc(N(CCO)CCO)o2)cc1`, the IC50 came to 35.8 µM. In the case of `O=C1Nc2ccc([N+](=O)[O-])cc2/C1=C/c1ccccc1O` it was 35 µM; in that of `O=C(/C=C/c1ccccc1)c1cccc([N+](=O)[O-])c1`, 10 µM; in that of `O=C(N=C(S)Nc1cc([N+](=O)[O-])ccc1O)c1ccc(Cl)cc1Cl`, 10 µM. As for `CC(=O)Nc1ccc(C(=O)/C=C/c2ccccc2)cc1`, half-maximal inhibition (IC50) was put at 17 µM.

For `O=C1Nc2ccc([N+](=O)[O-])cc2C1=O` [5-NITROISATIN], 5.9 µM corresponded to half-maximal inhibition (IC50). The result for `O=S(=O)(O)c1cc(O)c(/N=N/c2ccc(O)cc2O)c2ccccc12` reads 11 µM; that for `CN1C(=O)/C(=C\C(=O)c2ccc(Br)cc2)c2ccccc21`, 29 µM. The result for `O=C1c2ccc(Cl)cc2-n2c1nc1ncccc1c2=O` reads 3.5 µM. The result for `Cc1cc(Cl)ccc1NC(=O)c1cccc([N+](=O)[O-])c1` reads 69 µM; that for `CC1NN=C(c2ccccc2)C1[N+](=O)[O-]` (stereo unspecified), 394 µM; that for `O=C1Nc2ccccc2/C1=C\c1ccc(C(F)(F)F)cc1`, 138 µM. Regarding `CCOC(=O)c1cc([N+](=O)[O-])ccc1Cl`, the IC50 worked out at 87 µM.

For `O=[N+]([O-])c1cc(S(=O)(=O)Nc2ccc(C(F)(F)F)cc2)sc1Cl`, inhibition was half-maximal at 2.5 µM (IC50). In the case of `Cc1ccc(C(=O)/C=C2\C(=O)Nc3ccc(Br)cc32)cc1` it was 2.9 µM; in that of `OC(c1cc(C(F)(F)F)nc2c(C(F)(F)F)cccc12)C1CCCCN1` (stereo unspecified) [MEFLOQUINE], 12 µM; in that of `CN(C)CCCn1cc(C2=C(c3c[nH]c4ccccc34)C(=O)NC2=O)c2ccccc21` [GF-109203], 24 µM. Turning to `COc1ccc2c(c1)/C(=C1\SC(=S)NC1=O)C(=O)N2`, the IC50 is 17.1 µM. In the case of `CCN(CC)CCCC(C)Nc1ccnc2cc(Cl)ccc12` (stereo unspecified) [CHLOROQUINE] it was 150 µM; in that of `O=C1/C(=C/c2ccccn2)CCc2ccccc21`, 17 µM. `NC(=S)NC1(c2ccccc2)OC(=O)c2ccccc21` (stereo unspecified) yielded an IC50 of 70 µM.

`Cn1cc(C(=O)C(C)(C)N)c2ccccc21` showed an IC50 of 46.2 µM. For the molecule `O=C(CCl)Nc1nc2c(Cl)cccc2s1`, the 50% inhibitory concentration (IC50) is 38 µM and 38.3 µM.
